Drawing on ChEMBL document CHEMBL1127737, “Characterization of two taxol photoaffinity analogues bearing azide and benzophenone-related photoreactive substituents in the A-ring side chain” (1994), this text covers EC50, Relative initial slope and Assembly for four compounds.

Assay [1] deals with J774. Nature of the assay: Concentration that inhibits the cell division by 50% after 72 h. The format is functional. Particulars: Mus musculus, J774, 72 h; read-out: ED50 (the source's name). In a few lines: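 J774.2 murine macrophage-like cells (3×10^5 per 60-mm plate) incubated with a range of compound concentrations; viable cell number counted by Coulter counter after 72 h. ED50 taken as the concentration inhibiting cell division by 50%. Compounds dissolved in DMSO, final DMSO at most 0.2%.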

Assay [2] can be described thus: Relative initial slope of the compound. The format is functional. In a few lines:
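Calf brain microtubule protein, purified by two cycles of temperature-dependent assembly-disassembly. Assembly ran in 0.1 M MES, 1 mM EGTA, MgCl2 and 3 M glycerol, pH 6.6, at 35 °C and was followed by turbidity at 350 nm. Assembly extent and initial slope were expressed relative to taxol. DMSO vehicle was at most 1% final.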

Assay [3] concerns Tubulin (Bos taurus). Briefly: Effect of compound on assembly property of microtubule protein. 1.5 mg/mL MTP + 15 uM compound.

Each structure is given as a SMILES string.

On to `CC(=O)O[C@H]1C(=O)[C@@]2(C)[C@H]([C@H](OC(=O)c3ccccc3)[C@]3(O)C[C@H](OC(=O)[C@H](O)[C@@H](NC(=O)c4ccc(N=[N+]=[N-])cc4)c4ccccc4)C(C)=C1C3(C)C)[C@]1(OC(C)=O)CO[C@@H]1C[C@@H]2O`, for which the EC50 in assay [1] worked out at 280 nM. For the same compound, the Relative initial slope in assay [2] was determined as 84.
`Nc1nc2c(ncn2[C@@H]2O[C@H](COP(=O)(O)OP(=O)(O)OP(=O)(O)O)[C@@H](O)[C@H]2O)c(=O)[nH]1` [GUANOSINE TRIPHOSPHATE] displayed a Relative initial slope in assay [2] of 65. In addition, in assay [3], the Assembly is 70%.
For `CC(=O)O[C@H]1C(=O)[C@@]2(C)[C@H]([C@H](OC(=O)c3ccccc3)[C@]3(O)C[C@H](OC(=O)[C@H](O)[C@@H](NC(=O)c4ccccc4)c4ccccc4)C(C)=C1C3(C)C)[C@]1(OC(C)=O)CO[C@@H]1C[C@@H]2O` [PACLITAXEL], in assay [1], the EC50 turned out to be 90 nM. This compound also came in with a Relative initial slope in assay [2] of 100. The Assembly in assay [3] is 100%.
Regarding `CC(=O)O[C@H]1C(=O)[C@@]2(C)[C@H]([C@H](OC(=O)c3ccccc3)[C@]3(O)C[C@H](OC(=O)[C@H](O)C(NC(=O)c4ccc(C(=O)c5ccccc5)cc4)c4ccccc4)C(C)=C1C3(C)C)[C@]1(OC(C)=O)CO[C@@H]1C[C@@H]2O` (stereo not given in full), in assay [1], the EC50 was 1500 nM. The compound also registered a Relative initial slope in assay [2] of 15. In addition, in assay [3], the Assembly turned out to be 39%.
